“Also recorded” adds a separate entry of the source. Read-outs that look alike come from different tables or passages of the source. Values belong to the molecule of their own block, whether it stands above or below them.
Columns and labels:
[1] = tested on: SK-OV-3 (ovarian) cancer cell line; assay: SRB growth inhibition assay, SK-OV-3; format: cell-based; conditions: Homo sapiens, SK-OV-3, 48 h, read-out: GI50 (μM) SRB assay SK-OV-3
[2] = tested on: DU-145 (prostate) cancer cell line; assay: SRB growth inhibition assay, DU-145; format: cell-based, human; conditions: read-out: GI50 (μM) SRB assay DU-145
[3] = tested on: NCI-H460 (lung) cancer cell line; assay: SRB growth inhibition assay, NCI-H460; format: cell-based, human; conditions: read-out: GI50 (μM) SRB assay NCI-H460
[4] = tested on: purified bovine brain tubulin; assay: Inhibition of tubulin polymerization; format: biochemical; conditions: cell-free assay
[5] = tested on: tubulin; assay: Inhibition of [3H]colchicine binding to tubulin; conditions: 1.0 µM tubulin, 5.0 µM [3H]colchicine
[6] = tested on: tumor vasculature; conditions: 30 mg/kg, rats; cited from earlier work
[7] = tested on: PC3-DAB2IP-luc human prostate tumor xenograft; assay: In vivo vascular disruption by dynamic bioluminescence imaging; design: species or system rat
Outline: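 Three male […] rats (about 6 weeks old, 100-120 g) carried s.c. right-thigh PC3-DAB2IP-luc tumors (5 X 10⁵ cells in 30% Matrigel), treated once tumors reached ≥1 cm diameter. Prodrug in saline was given IP as single or sequential doses, with CA4P IP as control. Under 3% isoflurane, 120 mg/kg D-luciferin was injected s.c. in the neck, fresh at each session. Tumor-ROI light emission was imaged over about 30 min at baseline, 4 h and 24 h.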

Molecule: COc1ccc2c(c1O)CCCC=C2c1cc(OC)c(OC)c(OC)c1 [KGP18, 3-Methoxy-9-(3,4,5-trimethoxyphenyl)-6,7-dihydro-5H-benzo[7]annulen-4-ol, reference compound]
GI50 [1]: 0.0543 nM
GI50 ([2]; Homo sapiens, DU-145, 48 h): 0.0249 nM
GI50 ([3]; Homo sapiens, NCI-H460, 48 h): 0.0418 nM

Molecule: COc1ccc2c(c1O)CC=CC=C2c1cc(OC)c(OC)c(OC)c1 [Compound 68, 3-Methoxy-9-(3,4,5-trimethoxyphenyl)-5H-benzo[7]annulen-4-ol]
GI50 [1]: 6.9 nM
GI50 ([2]; Homo sapiens, DU-145, 48 h): 97.6 nM

Molecule: COCCOCCOc1c(OC)ccc2c1CCCC=C2c1cc(OC)c(OC)c(OC)c1 [Compound 8, 3-Methoxy-4-(2-(2-methoxyethoxy)ethoxy)-9-(3,4,5-trimethoxyphenyl)-6,7-dihydro-5H-benzo[7]annulene]
Inhibition of tubulin polymerization (in words) [4]: loss of inhibitory activity

Molecule: COc1ccc2c(c1CO)CCCC=C2c1cc(OC)c(OC)c(OC)c1 [Compound 28, (3-Methoxy-9-(3,4,5-trimethoxyphenyl)-6,7-dihydro-5H-benzo[7]annulen-4-yl)methanol]
GI50 [1]: 40.3 nM

Molecule: COc1cc(C2CCc3c(ccc(OC)c3OC)C(=O)C2)cc(OC)c1OC (stereo not drawn) [Compound 57, 1,2-Dimethoxy-7-(3,4,5-trimethoxyphenyl)-6,7,8,9-tetrahydro-5H-benzo[7]annulen-5-one]
Inhibition of tubulin polymerization (in words) [4]: lack of activity
% Inhibition of colchicine binding ± SD ([5]; compound at 5 μM): 0 (5 μM) %

Molecule: COc1cc(C2(O)C=CCCc3c2ccc(OC)c3OC)cc(OC)c1OC (stereo not drawn) [Compound 56, 1,2-Dimethoxy-5-(3,4,5-trimethoxyphenyl)-8,9-dihydro-5H-benzo[7]annulen-5-ol]
Inhibition of tubulin polymerization (in words) [4]: lack of tubulin activity
% Inhibition of colchicine binding ± SD ([5]; compound at 5 μM): 0 (5 μM) %

Molecule: COc1ccc(/C=C\c2cc(OC)c(OC)c(OC)c2)cc1OP(=O)([O-])[O-].[Na+].[Na+] [CA4P, combretastatin A-4 phosphate, reference compound]
Vascular shutdown [6]: extensive vascular shutdown
Extent and longevity of diminished BLI signal compared with 40 mg/kg 69 ([7]; 30 mg/kg IP, rat): very similar effect

Molecule: COc1ccc(/C=C\c2cc(OC)c(OC)c(OC)c2)cc1O [CA4, combretastatin A-4, reference compound]
% Inhibition of colchicine binding ± SD ([5]; compound at 1 μM): 84 ± 3%

Molecule: N-(1-hydroxy-2-methoxy-5-(3,4,5-trimethoxyphenyl)-6,7,8,9-tetrahydro-5H-benzo[7]annulen-7-yl)acetamide [Compound 49]
GI50 ([2]; DU-145, 48 h treatment): 1200 nM
GI50 ([3]; NCI-H460, 48 h treatment): 334 nM
% Inhibition of colchicine binding ± SD ([5]; compound at 5 μM): 0.4 ± 0.6 (5 μM) %

Molecule: COc1cc(C2=CCCCc3c2ccc(OC)c3OCCO)cc(OC)c1OC [Compound 11, 2-((3-Methoxy-9-(3,4,5-trimethoxyphenyl)-6,7-dihydro-5H-benzo[7]annulen-4-yl)oxy)ethan-1-ol]
Inhibition of tubulin polymerization (in words) [4]: loss of inhibitory activity

% Inhibition of colchicine binding ± SD ([5]; compound at 5 μM): 0 (5 μM) %
Molecule: COc1ccc2c(c1O)CCCC(O)C2(O)c1cc(OC)c(OC)c(OC)c1 (stereo not drawn) [Compound 15, 2-Methoxy-5-(3,4,5-trimethoxyphenyl)-6,7,8,9-tetrahydro-5H-benzo[7]annulene-1,5,6-triol]

Molecule: COc1cc(C2=CC=CCc3c2ccc(OC)c3OP(=O)([O-])[O-])cc(OC)c1OC.[Na+].[Na+] [Compound 69, Sodium 3-methoxy-9-(3,4,5-trimethoxyphenyl)-5H-benzo[7]annulen-4-yl phosphate]
GI50 [1]: 15.3 nM
GI50 ([2]; Homo sapiens, DU-145, 48 h): 23.9 nM
Inhibition of tubulin polymerization (in words) [4]: inactive
Change in BLI light emission / vascular perturbation ([7]; 10 mg/kg IP, rat): minimal change in light emission; also recorded: no vascular perturbation
Recovery of BLI signal ([7]; 40 mg/kg IP, 24 h, rat): substantial recovery
Appearance of the rats ([7]; 40 mg/kg IP, 48 h): appeared healthy
Tolerability ([7]; 80 mg/kg IP, rat): well tolerated
Vascular disruption at the higher dose ([7]; 80 mg/kg IP, rat, compared with 40 mg/kg): did not show additional vascular disruption
